Hits are enriched below; roughly 2.3% of the tested compounds scored in any of these assays.
LGR2 inh: inhibitors of bursicon-induced LGR2 CRE-luciferase signal, primary screen, cell-based, HEK293, CRE-luciferase reporter, bursicon stimulation; Drosophila bursicon receptor LGR2 (rickets); bursicon-stimulated, 4 h; inhibition, % at 9.99 µM; 380,000 compounds, 0.35% hits; AID 720647, 2013;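 active means drop in luminescence signal, shown as inhibition above about 50% in the replicate tests, limit read from the data, passing the limit was not always enough; inconclusive means probably only some replicates passing the limit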;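 further: agonist challenge used bursicon conditioned medium at about half maximal strength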
Xi reactivation: activators of inactive X chromosome reactivation, primary screen, imaging, XiGFP fibroblasts, GFP high-content imaging, set 2; 360,000 compounds, 0.055% hits; activation, % at 7.58 µM; XiGFP mouse fibroblasts, % GFP-positive cells imaging, 3 d; cells co-treated with 5-aza-dC sensitizer; scaled so ellipticine positive control = 100%;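 active means mean normalized replicate activation at least 10% and every replicate at or above 10%; inconclusive means only one of the two criteria met; inactive means mean below 10% and not all replicates reach 10%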;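 further: 0% = median of on-plate neutral control wells and 100% = ellipticine 6 µM median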
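Material: XiGFP fibroblasts, SV40-immortalized. Buffer or medium: DMEM plus 5-aza-dC sensitizer. Compound: single concentration per compound, delivered by pin transfer. Times: 3 days compound exposure. Controls: ellipticine 6 µM.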
EWS-Fli block: EWS/Fli-driven NR0B1 reporter inhibitors, primary screen, A673 cells, NR0B1 luciferase, luminescence, MLPCN library; viability-normalised; inhibition, % at 12.6 µM; 350,000 compounds, 0.67% hits;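 active means mean inhibition of at least 50% after viability correction, with every replicate also passing that limit; inconclusive means mean reaches 50% but only one of two replicates passes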;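 further: firefly luciferase signal divided by Alamar Blue viability fluorescence both relative to DMSO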
FN deposit inh: inhibitors of fibronectin matrix deposition, primary screen, AH1F cells, Alexa488-fibronectin fluorescence, plate reader; AID 743247, 2014; inhibition, % at 12.6 µM; 350,000 compounds, 0.086% hits; AH1F fibroblasts, overnight;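 active means mean inhibition across replicates of 30% or more, regardless of how many single replicates reach that level; inconclusive means mean under 30% yet at least half of replicates reach 30%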;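 further: positive control wells lacked labelled fibronectin entirely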
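Measured by – fluorescence 485/525 nm · System – AH1F fibroblast monolayer, labelled fibronectin deposition · Amount – 10000 cells per well · Buffer or medium – serum-reduced DMEM (2% serum) · Doses – single dose, pinned · Also added – fluorescent fibronectin at 24 nM final · Schedule – 1 h cell attachment, overnight exposure to compound and label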
TWEAK-Fn14 inh: inhibitors of TWEAK-Fn14 signaling, primary screen, luciferase reporter cells, uHTS | TWEAK-stimulated Fn14 reporter cells, luciferase luminescence, 8 h | inhibition, % at 10 µM | 360,000 compounds, 2% hits; in the data active means inhibition above about 50%
TROY NFkB inh: inhibitors of TROY-driven NF-kB signaling, primary screen, Q293 LMP1-TROYcd cells, NF-kB luciferase, uHTS. Q293 LMP1-TROYcd NF-kB luciferase reporter, 4 h. inhibition, % at 10 µM. 360,000 compounds, 0.98% hits. AID 1347056, 2019;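 active means compounds whose plate-normalised and pattern-corrected inhibition of the luciferase reporter signal at the single screening dose is 50% or more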
An asterisk follows results filed as active; u = inconclusive; x = no result shown.

SMILES	LGR2 inh	Xi reactivation	EWS-Fli block	FN deposit inh	TWEAK-Fn14 inh	TROY NFkB inh
Cc1ccccc1NC(=O)CSc1nnc(-c2ccccc2)n1-c1ccccc1	x	x	x	x	-10	56*
COc1ccc2c3c([nH]c2c1)[C@@H](CO)N(C(=O)CN(C)C)CC31CCN(CC2CC2)CC1	8	0	-4	x	x	x
COc1ccc(C(=O)OCC(=O)N2CCCCC2)cc1[N+](=O)[O-]	0	0	-4	0	13	2
Cc1cc(C)c(C#N)c(SCc2cn3ccccc3n2)n1	-42	0	9	-2	41	54*
C[C@H](CO)N1C[C@H](C)[C@@H](CN(C)C(=O)CCCN(C)C)OCCCC[C@H](C)Oc2ccc(NC(=O)Cc3ccccc3)cc2C1=O	19	0	-2	3	x	x
Cc1ccc(C(=O)NC(=S)Nc2ccc(-c3cc4ccccc4oc3=O)cc2)c(C)c1	x	x	x	x	48	x
C[C@@H]1CN([C@H](C)CO)C(=O)c2cc(NC(=O)Nc3ccc4c(c3)OCO4)ccc2O[C@@H](C)CCCCO[C@H]1CN(C)Cc1ccc(C(F)(F)F)cc1	28	0	66*	x	x	x
Cc1ccc2c(c1)/C(=N/O)CCS2	x	x	x	-6	65*	-12
C[C@@H]1CN([C@@H](C)CO)C(=O)c2cc(NS(=O)(=O)c3cccs3)ccc2O[C@@H](C)CCCCO[C@@H]1CN(C)C(=O)Nc1ccc(F)cc1	8	-1	-1	x	x	x
Nc1ccc2ccc(NS(=O)(=O)N3CCCCC3)cc2c1	0	1	56*	10	x	x
Cc1ccc(NC(=O)C2=C(c3ccccc3)S(=O)(=O)CCS2(=O)=O)cc1	38	0	65*	x	88*	74*
COc1ccc2[nH]c3c(c2c1)CCN1C(=O)N([C@@H](C)C(=O)NCc2ccc(C)cc2)C(=O)[C@]31C	86*	x	7	x	0	10
COc1cc2c(cc1OC)CN(c1ccc3ccccc3n1)CC2	-21	0	-101	2	-6	-10
C[C@@H]1CN([C@@H](C)CO)S(=O)(=O)c2ccc(-c3cccc(F)c3)cc2O[C@@H]1CN(C)CC1CC1	0	-1	10	-3	x	x
O=C(Nc1nc(-c2ccccc2)cs1)c1ccc2c(=O)n3c(nc2c1)CCCCC3	14	0	1	-4	106*	71*
Cn1cc(Br)c(C(=O)N/N=C/c2cccc(OC3CSC3)c2)n1	-25	0	-21	1	-9	-52
CCOC(=O)C1=C[C@@H](C2CCCCC2)N(S(=O)(=O)c2ccc([N+](=O)[O-])cc2)[C@H]1c1ccccc1	8	0	15	-19	75*	-9
CCC(=O)Nc1ccc2c(c1)C(=O)N(C)[C@@H]1CC[C@@H](CC(=O)NCC3CC3)O[C@@H]1CO2	-11	0	3	-5	x	x
O=C(N/N=C/c1cc2cc3c(cc2nc1Cl)OCCO3)c1ccccc1O	-1	0	x	-1	-2	11
NC(=O)c1cc2c3ccccc3ccn2c1-c1ccccc1	-52	0	46	10	52*	47
Cc1ccc(N/N=C(\C#N)C(N)=S)cc1C	x	0	-10	-18	62*	58*
O=C(C[C@H]1C[C@H]2c3cc(NC(=O)NC4CCCCC4)ccc3O[C@H]2[C@@H](CO)O1)NC1CCCC1	9	0	-4	-9	x	x
O=C(Nc1nncs1)c1cccc(S(=O)(=O)N2CCc3ccccc32)c1	12	0	1	-3	6	12
C[C@@H]1CN([C@@H](C)CO)C(=O)Cc2cc(NC(=O)Cn3cnnn3)ccc2O[C@@H]1CN(C)Cc1ccc2c(c1)OCO2	0	0	2	x	x	x
O=C(Nc1ccc(Cl)cc1)Nc1ccc(N2CCCC2)c(S(=O)(=O)Nc2ccccc2Cl)c1	42	0	x	-2	75*	33
O=C(NC1CCCC1)[C@@H]1[C@@H](CO)[C@@H]2Cn3c(ccc(-c4cccnc4)c3=O)[C@H]1N2CCc1ccccc1	-20	0	3	x	x	x
O=C(Cc1coc2cc3c(cc12)CCC3)OCC(=O)N1CCCC1=O	2	0	32	-2	83*	59*
C=Cc1cnc([N+](=O)[O-])n1C	-15	88*	-5	5	7	-1
